ARNT-TACC3 inh: ARNT/TACC3 interaction disruption | Q9Y6A5 | AlphaScreen His-ARNT PAS-B/GST-TACC3 binding, luminescence; TACC3 fragment carries E629A point mutation | inhibition, % at 9.99 µM | 0.66% of 390,000 active;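 active = mean inhibition of replicates at least 50% and at least half of replicates each reaching 50%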
AI-2 QS mod: Vibrio harveyi AI-2 quorum sensing modulation. activity change, % at 7.5 µM. 0.4% of 300,000 active. Vibrio harveyi JMH597 AI-2 luminescence/OD600 ratio, 9 h; hits give low values; strain lacks LuxN and CqsS sensors; 0 = neutral-control median; in the data active = activity change below about -75%, passing the limit was not always enough;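 also: luminescence divided by OD600 gain over 9 h not by final OD600 alone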
T cruzi inh: T. cruzi replication inhibition; inhibition, % (no concentration beside the values); T. cruzi beta-gal in NIH3T3, luminescence, 90 h; AID 1885; 1.4% of 300,000 active;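 active = mean inhibition across valid replicates above about 55%, limit read from the data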;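 also: signal also drops with host cell toxicity which is not excluded here; higher percent means less beta-gal luminescence so fewer parasites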
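System – NIH/3T3 host cells with β-galactosidase reporter T. cruzi · Doses – single 50 nL compound addition per well in DMSO · Reagent – 5000 T. cruzi trypomastigotes/well · Medium – Low-serum DMEM with 2% FBS · Timing – ≥90 h infection period, 3 h prior cell attachment · Evaluation – parasite load inhibition, % · Technique – GalScreen luminescence, 60 min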
HIF activator: HIF pathway transcriptional activation; U2OS HRE-luciferase reporter, luminescence; normalized: DMSO 0%, desferrioxamine 100%; activation, % at 7.5 µM (by protocol); 0.32% of 300,000 active; AID 1910;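 active = mean activation of at least 10% of the iron chelator positive control signal, with at least half of replicates also reaching 10%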
Each line names hits and unclear results; the compound was inactive in the other large screens. The list is not random: actives were taken first. Their share in the collection is about 2%.

Clc1ccccc1OCc1nnc(-c2ccccc2Br)o1	none
O=C(Nc1ccc2nc(-c3ccc(Br)o3)[nH]c2c1)c1cccs1	T cruzi inh 69
O=C(Nn1c(-c2ccc(Br)cc2)nc2ccccc2c1=O)c1cccnc1	none
N#C/C(=C\c1cccc2ccccc12)c1nn(-c2ccccc2)c(N)c1C#N	none (no result: ARNT-TACC3 inh)
COc1ccc(-c2csc(NC(=O)C3CCN(c4ncnc5sc(C)c(C)c45)CC3)n2)cc1OC	T cruzi inh 57
O=c1[nH]c(Nc2nc3ccccc3o2)nc2c1CCCC2	T cruzi inh 60
CN(CC(=O)Nc1ccccc1Oc1ccccc1)Cc1ccccc1F	HIF activator 129
COc1ccc(C)cc1NC(=O)CCC(=O)Nc1ccc2nc(N3CCN(C)CC3)cc(C)c2c1	T cruzi inh 65 (no result: ARNT-TACC3 inh)
CCC(=O)Nc1nnc(-c2ccccn2)o1	ARNT-TACC3 inh 47.5
COc1ccc(S(=O)(=O)Nc2ccc3c(c2)C(=O)N([C@@H](C)CO)C[C@H](C)[C@@H](CN(C)S(=O)(=O)c2cccs2)OCCCC[C@H](C)O3)cc1	none (no result: AI-2 QS mod, T cruzi inh, HIF activator)
Oc1cccc2ccc(Nc3ccccn3)nc12	ARNT-TACC3 inh 64, AI-2 QS mod -86, T cruzi inh 62
CC(C)CC(NC(=O)CCl)c1ccccc1 (centres undefined)	none
O=C(Nc1cccc(F)c1)N1CC=C(c2ccc(Cl)cc2)CC1	T cruzi inh 55
CN(Cc1cc([N+](=O)[O-])c2cccnc2c1O)C1CCCCC1	none (no result: ARNT-TACC3 inh)
C[C@@H]1CCCCO[C@H](CN(C)C(=O)Nc2ccccc2)[C@@H](C)CN([C@@H](C)CO)C(=O)c2cc(NC(=O)c3ccncc3)ccc2O1	none (no result: AI-2 QS mod, T cruzi inh, HIF activator)
COc1cc(C)c(C(=O)CC(=O)c2c(C)cc(OC)cc2C)c(C)c1	T cruzi inh 66 (no result: ARNT-TACC3 inh)
O=C(COc1ccc(F)cc1)N(Cc1cccc(Br)c1)C1CCS(=O)(=O)C1 (centres undefined)	none
Cc1cc(C)n(-c2nnc(C)c(=O)[nH]2)n1	ARNT-TACC3 inh 60
CCCC(=O)NC(c1ccc(OC)c(OC)c1)c1cc(Cl)c2cccnc2c1O (centres undefined)	T cruzi inh 56 (no result: ARNT-TACC3 inh)
CCCCCC1CCC(c2n[nH]c(=S)n2C)CC1 (centres undefined)	T cruzi inh 70
C/C(=N\NC(=O)c1nnn(-c2nonc2N)c1CN(C)c1ccccc1)c1ccc(O)cc1	none
N=c1c2c(n(Cc3ccc(Cl)cc3)c3c1CCC3)CCC2	T cruzi inh 79
Cc1noc(C)c1NC(=O)N(C)C[C@H]1Oc2ccc(NS(=O)(=O)c3ccc(Cl)cc3)cc2C(=O)N([C@H](C)CO)C[C@H]1C	none (no result: AI-2 QS mod, T cruzi inh, HIF activator)
Cc1c(CN2CCC(CO)(Cc3ccccc3)CC2)c2ccccc2n1C	T cruzi inh 57
Cc1cc(C(=O)Nc2cccc3c2O[C@@H](CN(C)C(=O)Nc2c(C)noc2C)[C@@H](C)CN([C@@H](C)CO)C3=O)n(C)n1	none (no result: AI-2 QS mod, T cruzi inh, HIF activator)
CCC(=O)N1CCCCN2[C@H](CO)[C@H](c3ccc(C#Cc4cccnc4)cc3)[C@H]2C1	none (no result: AI-2 QS mod, T cruzi inh, HIF activator)
O=C1NCCCC1C(=O)N/N=C/c1ccc([N+](=O)[O-])cc1 (centres undefined)	none (no result: ARNT-TACC3 inh)
O=C(C[C@H]1CC[C@@H](NC(=O)NC2CCCCC2)[C@H](CO)O1)NCc1ccccc1	none (no result: AI-2 QS mod, T cruzi inh, HIF activator)
Cc1csc(NC(=O)c2ccc(C)c([N+](=O)[O-])c2)n1	none
COCC(=O)Nc1ccc2c(c1)C(=O)N(C)C[C@@H](OC)[C@@H](C)CN(C(=O)c1ccccc1)[C@H](C)CO2	none (no result: AI-2 QS mod, T cruzi inh, HIF activator)
CSc1nc(N2CCN(c3ccccc3)CC2)cc(N2CCN(c3ccccc3)CC2)n1	none
COCC(=O)N(C)C[C@@H]1Oc2ncc(C#C[C@H](C)O)cc2C(=O)N([C@H](C)CO)C[C@H]1C	none (no result: AI-2 QS mod, T cruzi inh, HIF activator)
CC(=O)Nc1ccc(C(=O)Nc2nc(-c3ccccn3)cs2)cc1	none (no result: ARNT-TACC3 inh)
Cc1ccc2cc(C(c3nnnn3C3CCCC3)N(Cc3cccnc3)Cc3ccco3)c(=O)[nH]c2c1 (centres undefined)	none
CCN(CC)CCOc1cccc(C(C)C)c1	none
COc1cc(/C=C/C(=O)c2ccc([N+](=O)[O-])o2)ccc1O	AI-2 QS mod -175, T cruzi inh inconclusive
CN1/C(=C/c2cccc[n+]2C)Sc2ccccc21	T cruzi inh 63
O=C(NC(c1ccc(Cl)cc1)c1cc(Cl)c2cccnc2c1O)c1cccnc1 (centres undefined)	T cruzi inh 58
CN1CCC(N(C)S(=O)(=O)c2ccc(NC(=O)COc3ccc(Br)cc3Cl)cc2)CC1	T cruzi inh inconclusive
CN(C)CCCNc1cc(C(C)(C)C)nc2c(-c3ccccc3)cnn12	T cruzi inh 56
CCOc1ccc(C(=O)OC2CCN(C)CC2)cc1	none
Cc1cc(N2CCN(c3ccccc3)CC2)nc(NCc2ccccc2)n1	T cruzi inh 55 (no result: ARNT-TACC3 inh, AI-2 QS mod)
Cc1ccc(/C=C/C(=O)c2ccccc(=O)c2O)cc1C	T cruzi inh 59
COc1cc([N+](=O)[O-])cc(/C=N/NC(=O)c2cncc(Br)c2)c1O	ARNT-TACC3 inh 69 (no result: HIF activator)
Cc1ccc(CN2CCC(Oc3cccc(C(=O)N(C)CCN(C)C)c3)CC2)cc1C	T cruzi inh 57
CCOC(=O)/C(N=Nc1c(C)n(C)n(-c2ccccc2)c1=O)=C(\C)O	ARNT-TACC3 inh 72
C[C@@H]1CN([C@H](C)CO)C(=O)c2cccc(NS(=O)(=O)c3cccs3)c2O[C@H]1CN(C)Cc1ccc(Cl)c(Cl)c1	none (no result: AI-2 QS mod, T cruzi inh, HIF activator)
COC(=O)C[C@@H]1C=C[C@@H](NC(=O)c2ccccc2)[C@@H](CO)O1	none (no result: AI-2 QS mod, T cruzi inh, HIF activator)
CCOC(=O)c1c(C)n(-c2ccc(C)cc2)c2ccc(OCC(O)CNCC3CCCO3)cc12 (centres undefined)	T cruzi inh 64
COCCn1c(=S)[nH]c2cc(C(=O)NC(C)C)ccc2c1=O	none (no result: AI-2 QS mod, T cruzi inh, HIF activator)
CCn1c(NC(=S)Nc2ccccc2)nc2ccccc21	T cruzi inh 65
O=C(CCl)N(c1ccccc1)C1CCCCC1	T cruzi inh 65
CCCNc1nc2ccccc2c(=O)[nH]1	none
CCN(CC)CCCNC(=O)c1ccc(OCC(=O)Nc2ccccc2C(F)(F)F)c(OC)c1	T cruzi inh 55
C[C@H]1CN([C@@H](C)CO)C(=O)c2cccc(NS(C)(=O)=O)c2O[C@@H]1CN(C)Cc1ccc(C(F)(F)F)cc1	none (no result: AI-2 QS mod, T cruzi inh, HIF activator)
O=C(N[C@H]1CC[C@@H](CCn2cc(C3(O)CCCC3)nn2)O[C@@H]1CO)C1CCOCC1	none (no result: AI-2 QS mod, T cruzi inh, HIF activator)
O=C(OCC(=O)N1CCN(c2ccccc2)CC1)c1ccc(Cl)cc1[N+](=O)[O-]	none

Source: PubChem (Broad Institute)
